{"source": "ChEMBL document CHEMBL2346555", "about": "“Efficacious cyclic N-acyl O-amino phenol duocarmycin prodrugs” (J Med Chem, 2013)", "key": {"[1]": {"assay": "Stability of the compound in MeOH at 23 degC after 5 days in presence of NaHCO3", "type": "physicochemical", "conditions": "120 h"}, "[2]": {"assay": "Stability of the compound in THF at 23 degC after 5 days in presence of NaHCO3", "type": "physicochemical", "conditions": "120 h"}, "L1210": {"system": "L1210", "assay": "Cytotoxicity against mouse L1210 cells assessed as growth inhibition after 72 hrs by phosphatase assay", "type": "functional, cell-based", "conditions": "Mus musculus, L1210, 72 h", "outline": "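L1210 mouse leukemia cells were seeded at 30,000 cells/mL in DMEM with 10% FBS and grown 24 h at 37 °C, 5% CO2. DMSO dilutions were then added at six concentrations between 0–100 or 0–1000 nM, in duplicate, for 72 h. Read-out: phosphatase substrate in 0.1 M NaOAc pH 5.5 with 0.1% Triton X-100, 5 min at 37 °C, stopped with NaOH, A405. IC50 is the average of ≥4 determinations.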"}, "[3]": {"assay": "Half life of the compound in HCl/EtOAc at 23 degC", "type": "physicochemical"}, "[4]": {"assay": "Stability of the compound in DMF/H2O at 23 degC after 5 days in presence of NaHCO3", "type": "physicochemical", "conditions": "120 h"}, "[5]": {"assay": "Stability of the compound in MeOH at 254 nM after 2 hrs by LC-MS analysis in presence of NaHCO3 and BnNH2", "type": "physicochemical", "conditions": "0.254 µM"}, "[6]": {"assay": "Drug degradation in THF at 254 nM after 24 hrs by LC-MS analysis in presence of NaHCO3 and BnNH2", "type": "physicochemical", "conditions": "THF with NaHCO3 and BnNH2; read-out: Drug degradation"}, "[7]": {"assay": "Drug degradation in MeOH at 254 nM after 48 hrs by LC-MS analysis in presence of NaHCO3 and BnNH2", "type": "physicochemical", "conditions": "MeOH with NaHCO3 and BnNH2; read-out: Drug degradation"}, "[8]": {"assay": "Drug degradation in THF at 254 nM after 72 hrs by LC-MS analysis in presence of NaHCO3 and BnNH2", "type": "physicochemical", "conditions": "THF with NaHCO3 and BnNH2; read-out: Drug degradation"}, "[9]": {"assay": "Stability of the compound in THF at 254 nM under non basic condition in presence of BnNH2", "type": "physicochemical", "conditions": "0.254 µM"}, "[10]": {"assay": "Drug degradation in MeOH at 254 nM after 72 hrs by LC-MS analysis in presence of NaHCO3 and BnSH", "type": "physicochemical", "conditions": "MeOH with NaHCO3 and BnSH; read-out: Drug degradation"}, "[11]": {"assay": "Drug degradation in MeOH at 254 nM after 48 hrs by LC-MS analysis in presence of NaHCO3 and BnSH", "type": "physicochemical", "conditions": "MeOH with NaHCO3 and BnSH; read-out: Drug degradation"}, "[12]": {"assay": "Drug degradation in MeOH at 254 nM after 24 hrs by LC-MS analysis in presence of NaHCO3 and BnNH2", "type": "physicochemical", "conditions": "MeOH with NaHCO3 and BnNH2; read-out: Drug degradation"}, "[13]": {"assay": "Drug degradation in THF at 254 nM after 2 hrs by LC-MS analysis in presence of NaHCO3 and BnSH", "type": "physicochemical", "conditions": "THF with NaHCO3 and BnSH; read-out: Drug degradation"}, "[14]": {"assay": "Drug degradation in THF at 254 nM after 72 hrs by LC-MS analysis in presence of NaHCO3 and BnSH", "type": "physicochemical", "conditions": "THF with NaHCO3 and BnSH; read-out: Drug degradation"}, "[15]": {"assay": "Drug degradation in MeOH at 254 nM after 72 hrs by LC-MS analysis in presence of NaHCO3 and BnNH2", "type": "physicochemical", "conditions": "MeOH with NaHCO3 and BnNH2; read-out: Drug degradation"}, "[16]": {"assay": "Stability of the compound in THF at 254 nM under non basic condition in presence of BnSH", "type": "physicochemical", "conditions": "0.254 µM"}, "[17]": {"assay": "Drug degradation in THF at 254 nM after 48 hrs by LC-MS analysis in presence of NaHCO3 and BnSH", "type": "physicochemical", "conditions": "THF with NaHCO3 and BnSH; read-out: Drug degradation"}, "[18]": {"assay": "Drug degradation in THF at 254 nM after 48 hrs by LC-MS analysis in presence of NaHCO3 and BnNH2", "type": "physicochemical", "conditions": "THF with NaHCO3 and BnNH2; read-out: Drug degradation"}, "[19]": {"assay": "Half life of the compound in MeOH at 23 degC in presence of NaHCO3", "type": "physicochemical", "conditions": "MeOH with NaHCO3"}, "[20]": {"assay": "Drug degradation in MeOH at 254 nM after 2 hrs by LC-MS analysis in presence of NaHCO3 and BnSH", "type": "physicochemical", "conditions": "MeOH with NaHCO3 and BnSH; read-out: Drug degradation"}, "[21]": {"assay": "Drug degradation in THF at 254 nM after 2 hrs by LC-MS analysis in presence of NaHCO3 and BnNH2", "type": "physicochemical", "conditions": "THF with NaHCO3 and BnNH2; read-out: Drug degradation"}, "[22]": {"assay": "Drug degradation in THF at 254 nM after 24 hrs by LC-MS analysis in presence of NaHCO3 and BnSH", "type": "physicochemical", "conditions": "THF with NaHCO3 and BnSH; read-out: Drug degradation"}, "[23]": {"assay": "Drug degradation in MeOH at 254 nM after 24 hrs by LC-MS analysis in presence of NaHCO3 and BnSH", "type": "physicochemical", "conditions": "MeOH with NaHCO3 and BnSH; read-out: Drug degradation"}}}
{"smiles": "CN1Oc2cc3c(c4cccc(c24)C1=O)[C@H](CCl)CN3C(=O)OC(C)(C)C", "values": [{"measurement": "Stability", "setting": "[1]", "value": "Stable"}, {"measurement": "Stability", "setting": "[2]", "value": "Stable"}, {"measurement": "IC50", "setting": "L1210", "value": 850, "unit": "nM"}, {"measurement": "half-life", "setting": "[3]", "value": 24, "unit": "h"}, {"measurement": "Stability", "setting": "[4]", "value": "Stable"}]}
{"smiles": "CC(C)(C)OC(=O)N1C[C@@H](CCl)c2c1cc1c3c(cccc23)C(=O)NO1", "values": [{"measurement": "Stability", "setting": "[5]", "value": "Stable"}, {"measurement": "degraded at 24 h, 0.254 µM", "setting": "[6]", "value": 3, "unit": "%"}, {"measurement": "degraded at 48 h, 0.254 µM", "setting": "[7]", "value": 15, "unit": "%"}, {"measurement": "degraded at 72 h, 0.254 µM", "setting": "[8]", "value": 3, "unit": "%"}, {"measurement": "Stability", "setting": "[9]", "value": "Stable"}, {"measurement": "degraded at 72 h, 0.254 µM", "setting": "[10]", "value": 83, "unit": "%"}, {"measurement": "degraded at 48 h, 0.254 µM", "setting": "[11]", "value": 75, "unit": "%"}, {"measurement": "degraded at 24 h, 0.254 µM", "setting": "[12]", "value": 9, "unit": "%"}, {"measurement": "IC50", "setting": "L1210", "value": 650, "unit": "nM"}, {"measurement": "half-life", "setting": "[3]", "value": 2, "unit": "h"}, {"measurement": "degraded at 2 h, 0.254 µM", "setting": "[13]", "value": 28, "unit": "%"}, {"measurement": "degraded at 72 h, 0.254 µM", "setting": "[14]", "value": 46, "unit": "%"}, {"measurement": "degraded at 72 h, 0.254 µM", "setting": "[15]", "value": 16, "unit": "%"}, {"measurement": "Stability", "setting": "[16]", "value": "Stable"}, {"measurement": "degraded at 48 h, 0.254 µM", "setting": "[17]", "value": 39, "unit": "%"}, {"measurement": "degraded at 48 h, 0.254 µM", "setting": "[18]", "value": 4, "unit": "%"}, {"measurement": "half-life", "setting": "[19]", "value": 70, "unit": "h"}, {"measurement": "degraded at 2 h, 0.254 µM", "setting": "[20]", "value": 33, "unit": "%"}, {"measurement": "degraded at 2 h", "setting": "[21]", "value": 2, "unit": "%"}, {"measurement": "degraded at 24 h, 0.254 µM", "setting": "[22]", "value": 33, "unit": "%"}, {"measurement": "degraded at 24 h, 0.254 µM", "setting": "[23]", "value": 58, "unit": "%"}]}
